Molecules are shown by their SMILES. Calls of active or inactive are those of the source. The rule behind the calls is not given here. Some results are limits rather than exact numbers.

By IC50 is commonly meant the point on the concentration scale where inhibition reaches its midpoint. Lower therefore signals inhibition by little substance. Broadly, the ED50 is the dose that gives a 50% effect, or the effect in half of the subjects. The term inhibition denotes the relative decrease from the control value, in per cent. Lower therefore signals little suppression.

Data set [1] relates to Hepatocyte. The data set can be described thus: Hepatotoxicity in primary human hepatocytes assessed as increase in lactate dehydrogenase release at 500 to 1000 uM measured after 3 to 12 hrs by fluorescence based analysis.
A short description of data set [2]: Hepatotoxicity in CD1 mouse assessed as increase in serum alanine aminotransferase level at 600 mg/kg, po measured after 12 hrs. It counts as toxicity, organism-based. The conditions noted are these: in vivo. The method in brief: (§1)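 Male CD1 mice fasted 15 h, given 600 mg/kg po, then fed ad libitum for 12 h. Whole blood taken by transcardial perfusion under 5% isoflurane, without anticoagulant, clotted 0.5 h at 25 °C, spun 1000 g 5 min at 4 °C. Serum stored at −80 °C, then assayed with commercial kits. n = 5 mice per compound; vehicle 0.9% NaCl.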

Data set [3] can be described thus: Renal toxicity in CD1 mouse assessed as increase in serum creatinine level at 600 mg/kg, po measured after 12 hrs. It counts as organism-based. The conditions noted are these: in vivo. The method in brief:
as §1

Data set [4] is described as follows: Hepatotoxicity in CD1 mouse assessed as increase in serum alkaline phosphatase level at 600 mg/kg, po measured after 12 hrs. Format: toxicity, organism-based. The conditions noted are these: in vivo. In a few lines:
as §1

Data set [5] in a line: Hepatotoxicity in CD1 mouse assessed as increase in serum aspartate aminotransferase level at 600 mg/kg, po measured after 12 hrs. The following applies: in vivo. Format: toxicity, organism-based. In a few lines: as §1
Data set [6] has as its target Cytochrome P450 2D6 (Homo sapiens, UniProt P10635). The data set can be described thus: Inhibition of CYP2D6 (unknown origin) in baculosomes preincubated for 20 mins followed by addition of CYP enzyme-specific substrate and NADP+ and measured after 30 mins by fluorescence based analysis. It counts as ADME. The method in brief: (§2)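 Vivid fluorogenic screen: each compound was premixed with CYP baculosomes and a regeneration system (glucose-6-phosphate plus G6P dehydrogenase) for 20 min at room temperature. Isozyme-specific substrate and NADP+ were then added for 30 min at room temperature. Reaction stopped with 0.5 M Tris base; metabolite fluorescence read. IC50 taken from 10-point titration curves.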

In data set [7] the target is Cytochrome P450 3A4 (Homo sapiens, UniProt P08684). The data set can be described thus: Inhibition of CYP3A4 (unknown origin) in baculosomes preincubated for 20 mins followed by addition of CYP enzyme-specific substrate and NADP+ and measured after 30 mins by fluorescence based analysis. Format: ADME. In a few lines:
as §2

Data set [8] can be described thus: Toxicity in CD1 mouse assessed as animal survival rate at 600 mg/kg, ip measured for every 4 hrs upto 48 hrs by Kaplan-Meier plot analysis. Format: organism-based. The following applies: in vivo. The method in brief: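 Male CD1 mice, four groups of n = 20, given 600 mg/kg ip or 0.9% NaCl vehicle; live animals counted every 4 h for 48 h; Kaplan-Meier survival curves plotted.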

The subject of data set [9] is HepaRG. Briefly: Hepatotoxicity in human HepaRG cells assessed as decrease in GSH level at 50 to 5000 uM measured after 6 to 24 hrs by Thiol tracker violet dye based fluorescence analysis. It counts as toxicity, cell-based. The following applies: dose lower 50 µM, time lower 6 hrs, dose upper 5000 µM, time upper 24 hrs. The method in brief:
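HepaRG cells (80% confluent, serum-starved 6–8 h) exposed to 50, 100, 1000 or 5000 μM for 6, 12 or 24 h. Medium then removed and cells rinsed with D-PBS-conditioned medium. Cells were stained 30 min with ThiolTracker Violet; fluorescence read at ex 404/em 526 nm and reported as RFU for cellular GSH.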

Data set [10] in a line: Hepatotoxicity in CD1 mouse assessed as loss of chicken wire hepatic tight junctions at 600 mg/kg, po measured after 12 hrs by ZO-1 staining based optical microscopy. It counts as toxicity, organism-based. The following applies: in vivo. In a few lines: (§3)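 At 12 h, mice under 5% isoflurane were exsanguinated with saline and perfusion-fixed with 10% NBF; livers fixed 24 h, moved to 80% EtOH, paraffin-embedded and sectioned. Stains: H&E (100x), nitrotyrosine, ZO-1 (200x; 3D stacks at 1000x), TUNEL (200x).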

The nature of data set [11]: Drug metabolism in CD1 mouse serum assessed as NAPQI formation at 600 mg/kg, po measured after 12 hrs by LC-MS/MS analysis. The conditions noted are these: in vivo. It counts as ADME, organism-based. The method in brief:
(§4)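 Male CD1 mice dosed at 600 mg/kg (ip or po). Serum extracted twice with 3 vol ethyl acetate on ice (30 min, 3000 g spin), dried under N2, redissolved in 1:1 MeOH:H2O. LC-MS/MS in positive electrospray MRM mode monitoring m/z 150.3→108.1, identity checked against spiked NAPQI standard retention time (5.1 min).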

A short description of data set [12]: Hepatotoxicity in CD1 mouse assessed as increase in nitrotyrosine formation in liver at 600 mg/kg, po measured after 12 hrs by nitrotyrosine immunostaining based optical microscopy. The conditions noted are these: in vivo.
Data set [13] can be described thus: Drug metabolism in CD1 mouse serum assessed as NAPQI formation at 600 mg/kg, ip measured after 12 hrs by LC-MS/MS analysis. It counts as ADME, organism-based. The following applies: in vivo. The method in brief: as §4
Data set [14] concerns Mus musculus. Briefly: Analgesic activity in po dosed CD1 mouse assessed as inhibition of acetic acid-induced abdominal writhing treated with acetic acid 25 mins post drug administration and measured after 5 mins for 10 mins. The following applies: 40 min. Format: functional. In a few lines: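 Male CD1 mice fasted 15 h; drug suspended in 0.9% NaCl with ≤10% DMSO given po at 5, 10, 20, 40, 80 mg/kg. 0.4% acetic acid 10 mL/kg ip 25 min later; writhes counted 10 min starting 5 min after acid. Compared to vehicle; mean ± SEM, n > 15 per group; ED50 from dose-response curves.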

The test system of data set [15] is Rattus norvegicus. The data set can be described thus: Analgesic activity in ip dosed complete freund's adjuvant-induced Sprague Dawley rat model of hyperalgesia assessed as inhibition of inflammatory pain measured after 30 mins by von Frey analgesimetric method. It counts as functional. The conditions noted are these: 0.5 h.
The nature of data set [16]: Hepatotoxicity in CD1 mouse assessed as increase in apoptotic nuclei at 600 mg/kg, po measured after 12 hrs by TUNEL staining. It counts as toxicity, organism-based. The following applies: in vivo. In a few lines:
as §3

Data set [17] has as its system Mus musculus. The data set can be described thus: Antipyretic activity against Baker's yeast-induced hyperthermia model in CD1 mouse at 80 mg/kg, po at 2 hrs post-injection by thermometer based analysis. Format: functional, organism-based. The method in brief: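 Male CD1 mice fasted overnight (15 h); baseline rectal temperature taken, then ip pyrogen (15% baker's yeast, 0.1 mL/kg). Rectal temperature read 4 h later; only febrile animals used, grouped by equal mean temperature. Drug or 0.9% NaCl given po at 80 mg/kg; rectal temperature recorded 2 h later; fall compared with 4 h fever value. Mean ± SEM, n = 10; one-way ANOVA with Sidak post-hoc.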

Data set [18] deals with HepaRG. Briefly: Hepatotoxicity in human HepaRG cells assessed as increase in lactate dehydrogenase release at 50 to 5000 uM […]. It counts as toxicity, cell-based. The following applies: dose 50-5000 µM.
Data set [19] can be described thus: Hepatotoxicity in CD1 mouse assessed as liver architecture at 600 mg/kg, po measured after 12 hrs by hematoxylin and eosin staining based optical microscopy. Format: toxicity, organism-based. The conditions noted are these: in vivo. In a few lines: as §3
For data set [20], the target named is CYP2E1 (Homo sapiens, UniProt P05181). Briefly: Inhibition of CYP2E1 (unknown origin) in baculosomes preincubated for 20 mins followed by addition of CYP enzyme-specific substrate and NADP+ and measured after 30 mins by fluorescence based analysis relative to control.
Data set [21] addresses CYP3A4 (Homo sapiens, UniProt P08684). The data set can be described thus: Inhibition of CYP3A4 (unknown origin) in baculosomes preincubated for 20 mins followed by addition of CYP enzyme-specific substrate and NADP+ and measured after 30 mins by fluorescence based analysis relative to control.

Chain of Cytochrome P450 3A4 (P08684 whole entry): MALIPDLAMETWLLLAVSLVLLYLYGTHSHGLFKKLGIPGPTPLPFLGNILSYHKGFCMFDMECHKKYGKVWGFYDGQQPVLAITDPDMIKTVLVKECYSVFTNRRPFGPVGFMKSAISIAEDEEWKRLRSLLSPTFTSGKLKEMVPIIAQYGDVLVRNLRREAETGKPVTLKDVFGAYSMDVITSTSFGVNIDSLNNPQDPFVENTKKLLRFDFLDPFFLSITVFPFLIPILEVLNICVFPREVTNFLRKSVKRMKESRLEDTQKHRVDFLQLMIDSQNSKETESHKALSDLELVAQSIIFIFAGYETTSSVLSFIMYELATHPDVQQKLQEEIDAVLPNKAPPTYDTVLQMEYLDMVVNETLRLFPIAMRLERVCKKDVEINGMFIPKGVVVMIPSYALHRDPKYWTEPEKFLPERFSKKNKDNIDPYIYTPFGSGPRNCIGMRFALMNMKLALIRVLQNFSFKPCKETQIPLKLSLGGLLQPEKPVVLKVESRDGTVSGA
Chain of Cytochrome P450 2D6 (P10635 whole entry): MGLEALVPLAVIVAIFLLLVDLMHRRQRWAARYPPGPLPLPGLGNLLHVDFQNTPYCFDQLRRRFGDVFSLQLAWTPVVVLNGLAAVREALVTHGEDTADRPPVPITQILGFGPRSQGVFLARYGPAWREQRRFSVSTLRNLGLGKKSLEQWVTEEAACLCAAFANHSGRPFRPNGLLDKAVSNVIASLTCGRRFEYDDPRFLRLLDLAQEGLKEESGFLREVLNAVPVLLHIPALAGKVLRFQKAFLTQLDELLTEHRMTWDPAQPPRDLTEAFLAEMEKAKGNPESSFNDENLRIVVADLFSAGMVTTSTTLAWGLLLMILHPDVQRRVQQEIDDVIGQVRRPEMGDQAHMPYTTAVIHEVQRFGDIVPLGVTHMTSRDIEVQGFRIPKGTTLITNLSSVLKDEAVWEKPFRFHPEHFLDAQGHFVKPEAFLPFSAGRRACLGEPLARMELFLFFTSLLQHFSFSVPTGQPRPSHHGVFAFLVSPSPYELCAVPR
Chain of CYP2E1 (P05181 whole entry): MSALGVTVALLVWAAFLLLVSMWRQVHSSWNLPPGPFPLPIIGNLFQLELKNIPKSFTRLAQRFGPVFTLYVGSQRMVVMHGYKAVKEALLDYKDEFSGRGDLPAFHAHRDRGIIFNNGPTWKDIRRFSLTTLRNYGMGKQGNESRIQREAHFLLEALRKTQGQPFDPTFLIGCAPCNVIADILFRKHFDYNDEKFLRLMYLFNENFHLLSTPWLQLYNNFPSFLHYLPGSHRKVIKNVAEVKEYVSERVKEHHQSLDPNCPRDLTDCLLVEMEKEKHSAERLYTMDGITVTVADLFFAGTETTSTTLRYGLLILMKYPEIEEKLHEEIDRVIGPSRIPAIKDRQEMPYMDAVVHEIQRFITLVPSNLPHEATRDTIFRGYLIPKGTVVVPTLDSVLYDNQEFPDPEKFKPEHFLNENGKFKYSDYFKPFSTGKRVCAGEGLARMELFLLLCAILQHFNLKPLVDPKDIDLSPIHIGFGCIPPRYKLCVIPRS
Chain of CYP3A4 (P08684 whole entry): as the sequence (P08684 whole entry) above

`O=C(CNS(=O)(=O)c1ccccc1C(=O)NCCc1ccccc1)Nc1ccc(O)cc1`: in data set [1], the Activity result is “Toxic”.

Regarding `COc1ccc(CNC(=O)c2ccccc2S(=O)(=O)NCC(=O)Nc2ccc(O)cc2)cc1`, the Activity result in data set [2] was “Non-Toxic”; in data set [3] it was “Non-Toxic”; in data set [4], “Non-Toxic”; in data set [1], “Toxic”; in data set [5], “Non-Toxic”.

As to `NC(=O)c1ccccc1S(=O)(=O)NCC(=O)Nc1ccc(O)cc1`, the Activity result in data set [1] is reported as “Toxic”.

With `O=C(CNS(=O)(=O)c1ccccc1C(=O)NC1CCCC1)Nc1ccc(O)cc1`, the Activity result is “Non-Toxic” in data set [2]; “Non-Toxic” in data set [3]; “Non-Toxic” in data set [4]; “Toxic” in [1]; “Non-Toxic” in data set [5].

With `Cc1ccc(CNC(=O)c2ccccc2S(=O)(=O)NCC(=O)Nc2ccc(O)cc2)cc1`, the Activity result is recorded as “Non-Toxic” in [2]; “Non-Toxic” in data set [3]; “Non-Toxic” in data set [4]; “Toxic” in [1]; “Non-Toxic” in data set [5].

In the case of `CNC(=O)c1ccccc1S(=O)(=O)NCC(=O)Nc1ccc(O)cc1`, the Activity entry in [2], in data set [3], in data set [9], in data set [10], in data set [4] and in data set [12] was “Non-Toxic” each time. The Activity result in data set [16], in [1], in data set [5], in data set [18] and in [19] was “Non-Toxic” throughout. The IC50 in [6] and in [7] was over 10 µM throughout. Moreover, in data set [8], the survival at 48 h turned out to be 100%. The Drug metabolism result in data set [11] and in data set [13] was “Metabolite_Notdetected” throughout. The values for the ED50 in data set [14] and in data set [15] were 45.2 µmol/kg and 198 µmol/kg, respectively. The result in data set [17] was Active.

Regarding `O=C(CNS(=O)(=O)c1ccccc1C(=O)NCCc1ccc(O)c(O)c1)Nc1ccc(O)cc1`, the Activity entry in data set [2], in [3], in data set [9], in data set [10], in [4] and in data set [12] was “Non-Toxic” in each case. Also, the Activity result in data set [16], in [1], in data set [5], in [18] and in [19] was “Non-Toxic” each time. In addition, the IC50 is over 10 µM in [6] and 4.82 µM in data set [7]. The survival at 48 h in data set [8] was found to be 100%. Further, the Drug metabolism entry in [11] and in [13] was “Metabolite_Notdetected” in each case. Moreover, the 50% effective dose (ED50) is 14.7 µmol/kg in data set [14] and 177 µmol/kg in [15]. Besides, the result in [17] was Active. Moreover, the inhibition at 0.5 h in data set [20] and in data set [21] was 25% throughout.

Regarding `O=C(CNS(=O)(=O)c1ccccc1C(=O)NCc1ccc(Cl)c(Cl)c1)Nc1ccc(O)cc1`, the Activity result in data set [2], in [3], in [4], in data set [1] and in data set [5] was “Non-Toxic” each time.

Take `O=C(CNS(=O)(=O)c1ccccc1C(=O)NCc1cccc(Cl)c1)Nc1ccc(O)cc1`: the Activity result is reported as “Non-Toxic” in data set [2]; “Non-Toxic” in data set [3]; “Non-Toxic” in data set [4]; “Toxic” in data set [1]; “Non-Toxic” in data set [5].

In the case of `CC(C)CNC(=O)c1ccccc1S(=O)(=O)NCC(=O)Nc1ccc(O)cc1`, the Activity result in data set [2] was “Non-Toxic”; in data set [3] it was “Non-Toxic”; in data set [4] it was “Non-Toxic”; in data set [1], “Toxic”; in data set [5], “Non-Toxic”.

On to `O=C(CNS(=O)(=O)c1ccccc1C(=O)NCc1ccc([N+](=O)[O-])cc1)Nc1ccc(O)cc1`, for which the Activity result in data set [2], in data set [3], in data set [4], in [1] and in data set [5] was “Non-Toxic” each time.

In the case of `O=C(CNS(=O)(=O)c1ccccc1C(=O)N1CCOCC1)Nc1ccc(O)cc1`, the Activity entry in [1] is given as “Non-Toxic”.

Take `CC(C)NC(=O)c1ccccc1S(=O)(=O)NCC(=O)Nc1ccc(O)cc1`: the Activity entry in data set [1] is recorded as “Toxic”.

For the compound `CN(C)C(=O)c1ccccc1S(=O)(=O)NCC(=O)Nc1ccc(O)cc1`, the Activity result in [2] was “Non-Toxic”; in [3] it was “Non-Toxic”; in [4], “Non-Toxic”; in data set [1], “Toxic”; in [5], “Non-Toxic”.

Turning to `O=C(CNS(=O)(=O)c1ccccc1C(=O)NCCN1CCCC1)Nc1ccc(O)cc1`, the Activity entry in [2], in [3], in data set [4], in data set [1] and in [5] was “Non-Toxic” throughout.

Turning to `CCCCNC(=O)c1ccccc1S(=O)(=O)NCC(=O)Nc1ccc(O)cc1`, the Activity result was “Non-Toxic” in [2]; “Non-Toxic” in data set [3]; “Non-Toxic” in data set [4]; “Toxic” in data set [1]; “Non-Toxic” in [5].

For the compound `O=C(CNS(=O)(=O)c1ccccc1C(=O)NCc1ccccn1)Nc1ccc(O)cc1`, the Activity entry in data set [2] is on record as “Non-Toxic”; in [3], “Non-Toxic”; in data set [4], “Non-Toxic”; in [1] it was “Toxic”; in data set [5] it was “Non-Toxic”.

Regarding `O=C(CNS(=O)(=O)c1ccccc1C(=O)NCc1ccccc1)Nc1ccc(O)cc1`, the Activity entry in [1] was “Toxic”.

As to `O=C(CNS(=O)(=O)c1ccccc1C(=O)N1CCN(Cc2ccccc2)CC1)Nc1ccc(O)cc1`, the Activity result in data set [1] was “Toxic”.

For the origin of these results see ChEMBL document CHEMBL4706503, “A novel pipeline of 2-(benzenesulfonamide)-N-(4-hydroxyphenyl) acetamide analgesics that lack hepatotoxicity and retain antipyresis” (Eur J Med Chem, 2020).
